Activity calls are given as the source filed them. The rule behind the calls is not given here.
How the values were obtained:
Mus musculus [1] = experiment: Anti-alzheimer activity against APP/PS1 dE9 double transgenic mouse model assessed as decrease in escape latency at 5 mg/kg, ip administered once daily for 30 consecutive day measured on day 5 by morris water maze test; format: functional, organism-based; settings: time 30.0 day
How it was run: (§1)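 Female APP/PS1 mice, 10 months old, about 30 g, 10 per group. Dosing was intraperitoneal in 1× PBS, once daily for one month (1 or 10 mg/kg test; 5 mg/kg donepezil). WT and untreated APP/PS1 controls got PBS. Morris water maze: training days 1–4, averaged escape latency. Day-5 probe trial ran 60 s with the platform removed, recording platform crossings and time per quadrant. Mean ± SEM.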

Mus musculus [2] = experiment: Anti-alzheimer activity against APP/PS1 dE9 double transgenic mouse model assessed as increase in platform crossings at 5 mg/kg, ip administered once daily for 30 consecutive days […] by morris water maze test; format: functional, organism-based; settings: time 30.0 day; how it was run: as §1
Mus musculus [3] = experiment: Anti-alzheimer activity against APP/PS1 dE9 double transgenic mouse model assessed as increase in time spent in the target quadrant at 5 mg/kg, ip administered once daily for 30 consecutive days measured on day 5 by morris water maze test; format: functional, organism-based; settings: time 30.0 day; how it was run: as §1
Mus musculus [4] = experiment: Anti-alzheimer activity in hippocampus of APP/PS1 dE9 double transgenic mouse model assessed as reduction in glial cell aggregation at 5 mg/kg, ip administered once daily for 30 consecutive days by immunofluorescence staining; format: functional, organism-based; settings: time 30.0 day
How it was run: (§2)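 Brains from dosed female APP/PS1 mice (10 months) were fixed in 4% paraformaldehyde at 4 °C for 24–48 h, taken through a sucrose gradient and OCT, and cut into 15 μm sections. Sections were permeabilized with 0.3% Triton X-100, blocked in 10% BSA for 1 h, and incubated with primary antibody overnight at 4 °C (1:200). Secondary was 1:500 for 1 h at 25 °C, with DAPI counterstain and confocal imaging, in triplicate.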

Mus musculus [5] = experiment: Anti-alzheimer activity in hippocampus of APP/PS1 dE9 double transgenic mouse model assessed as reduction in amyloid beta plaque deposition at 5 mg/kg, ip administered once daily for 30 consecutive days by immunofluorescence staining; format: functional, organism-based; settings: time 30.0 day; how it was run: as §2
Mus musculus [6] = experiment: Anti-alzheimer activity in hippocampus of APP/PS1 dE9 double transgenic mouse model assessed as increase in SOD content at 5 mg/kg, ip administered once daily for 30 consecutive days by immunofluorescence analysis; format: functional, organism-based; settings: time 30.0 day
Mus musculus [7] = experiment: Anti-alzheimer activity in hippocampus of APP/PS1 dE9 double transgenic mouse model assessed as decrease in MDA level at 5 mg/kg, ip administered once daily for 30 consecutive days […]; format: functional, organism-based; settings: time 30.0 day
How it was run: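 Hippocampal tissue from dosed APP/PS1 mice was lysed in RIPA. SOD activity was read by WST-8/xanthine oxidase formazan kit assay and MDA by lipid peroxidation kit, with absorbance on a microplate reader.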

Mus musculus [8] = experiment: Neuroprotective activity in APP/PS1 dE9 double transgenic mouse model assessed as improvement in spatial memory at 5 mg/kg, ip administered once daily for 30 consecutive days […] by morris water maze test; format: functional, organism-based; settings: time 30.0 day; how it was run: as §1
PC-12 [9] = experiment: Neuroprotective activity against Abeta1-42 induced rat PC12 cells assessed as effect on Bcl2/Bax ratio level at 1.25 uM preincubated for 0.5 hrs followed by Abeta1-42 induction and measured after 24 hrs by Western blot analysis; format: functional, cell-based; settings: time 24.5 hrs
How it was run: (§3)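 Aβ1–42 challenge in PC12 cells was 10 μM for 24 h after 3 h pretreatment at 10 μM. SP600125 (1.25 μM) was added 0.5 h before pretreatment where used. Cells were lysed in RIPA and protein measured by BCA. Blotting used PVDF transfer, 5% BSA/TBST block for 2 h, primaries 1:1000 overnight at 4 °C, and HRP secondary for 2 h. Bcl-2/Bax ratio and band intensities were quantified.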

PC-12 [10] = experiment: Neuroprotective activity against Abeta1-42 induced rat PC12 cells assessed as effect on cleaved caspase-3 protein level at 1.25 uM preincubated for 0.5 hrs followed by Abeta1-42 induction and measured after 24 hrs by Western blot analysis; format: functional, cell-based; settings: time 24.5 hrs; how it was run: as §3

SMILES | Activity (Mus musculus [1]) | Activity (Mus musculus [2]) | Activity (Mus musculus [3]) | Activity (Mus musculus [4]) | Activity (Mus musculus [5]) | Activity (Mus musculus [6]) | Activity (Mus musculus [7]) | Activity (Mus musculus [8]) | Activity (PC-12 [9]) | Activity (PC-12 [10])
COc1cc2c(cc1OC)C(=O)C(CC1CCN(Cc3ccccc3)CC1)C2 (stereo not given) | Active | Active | Active | Active | Active | Active | Active | Active | – | –
O=C1c2ccccc2-c2n[nH]c3cccc1c23 | – | – | – | – | – | – | – | – | inactive | inactive

Source: ChEMBL document CHEMBL5390295, “Isolinderalactone Ameliorates the Pathology of Alzheimer's Disease by Inhibiting the JNK Signaling Pathway” (2023)
